Converted amounts (≈) assume the structure as drawn.
Tests used:
Type in all cases: functional
Staphylococcus aureus [1] = assay: Antimicrobial activity against heterogeneous vancomycin-intermediate Staphylococcus aureus assessed as growth inhibition at 2 times MIC; parameters: scale not given: the % may be the effect or the level left
Staphylococcus aureus [2] = assay: Antimicrobial activity against SCCmec type III vancomycin-intermediate Staphylococcus aureus isolate b2k3421 by agar dilution method
Summary of the method: (§1)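 Agar-dilution MICs were measured on a subset of 200 blood MRSA isolates from China. Agents: oxacillin, rifampin, gentamicin, levofloxacin, erythromycin, vancomycin, teicoplanin, tigecycline, ceftobiprole and linezolid. Phenotype came from the PAP-AUC ratio of each isolate to S. aureus Mu3 (VSSA <0.9; hVISA 0.9 to 1.3; VISA ≥1.3), read on BHI agar with 0 to 8.0 mg/liter vancomycin after 48 h at 35°C.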

Staphylococcus aureus [3] = assay: Antimicrobial activity against SCCmec type III vancomycin-intermediate Staphylococcus aureus isolate gz07030 by agar dilution method; summary of the method: as §1
Staphylococcus aureus [4] = assay: Antimicrobial activity against SCCmec type III vancomycin-intermediate Staphylococcus aureus isolate 5zjsau3 by agar dilution method; summary of the method: as §1
Staphylococcus aureus [5] = assay: Antimicrobial activity against vancomycin-intermediate Staphylococcus aureus by agar dilution method; summary of the method: as §1
Staphylococcus aureus [6] = assay: Antimicrobial activity against heterogeneous vancomycin-intermediate Staphylococcus aureus assessed as growth inhibition at 0.5 times MIC; parameters: scale not given: the % may be the effect or the level left
Staphylococcus aureus [7] = assay: Antimicrobial activity against heterogeneous vancomycin-intermediate Staphylococcus aureus assessed as growth inhibition at 0.125 times MIC; parameters: scale not given: the % may be the effect or the level left
Staphylococcus aureus [8] = assay: Antimicrobial activity against heterogeneous vancomycin-intermediate Staphylococcus aureus assessed as intermediate isolates by agar dilution method
Summary of the method: (§2)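 MICs by agar dilution for all 200 MRSA blood isolates (oxacillin, rifampin, gentamicin, levofloxacin, erythromycin, vancomycin, teicoplanin, tigecycline, ceftobiprole, linezolid). Isolates were grouped by PAP-AUC ratio against S. aureus Mu3: below 0.9 VSSA, 0.9 to 1.3 hVISA, 1.3 or more VISA.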

Staphylococcus aureus [9] = assay: Antimicrobial activity against vancomycin-susceptible Staphylococcus aureus by agar dilution method; summary of the method: as §1
Staphylococcus aureus [10] = assay: Antimicrobial activity against heterogeneous vancomycin-intermediate Staphylococcus aureus assessed as growth inhibition at 0.25 times MIC; parameters: scale not given: the % may be the effect or the level left
Staphylococcus aureus [11] = assay: Antimicrobial activity against SCCmec type III vancomycin-intermediate Staphylococcus aureus isolate xa07029 by agar dilution method; summary of the method: as §1
Staphylococcus aureus [12] = assay: Antimicrobial activity against SCCmec type II vancomycin-intermediate Staphylococcus aureus isolate 4sy32 by agar dilution method; summary of the method: as §1
Staphylococcus aureus [13] = assay: Antimicrobial activity against heterogeneous vancomycin-intermediate Staphylococcus aureus assessed as growth inhibition at MIC; parameters: scale not given: the % may be the effect or the level left
Staphylococcus aureus [14] = assay: Antimicrobial activity against vancomycin-susceptible Staphylococcus aureus assessed as growth inhibition at 4 times MIC; parameters: scale not given: the % may be the effect or the level left
Staphylococcus aureus [15] = assay: Antimicrobial activity against SCCmec type III vancomycin-intermediate Staphylococcus aureus isolate bd4768 by agar dilution method; summary of the method: as §1
Staphylococcus aureus [16] = assay: Antimicrobial activity against vancomycin-susceptible Staphylococcus aureus assessed as growth inhibition at 0.5 times MIC; parameters: scale not given: the % may be the effect or the level left
Staphylococcus aureus [17] = assay: Antimicrobial activity against heterogeneous vancomycin-intermediate Staphylococcus aureus assessed as growth inhibition at 16 times MIC; parameters: scale not given: the % may be the effect or the level left
Staphylococcus aureus [18] = assay: Antimicrobial activity against SCCmec type III vancomycin-intermediate Staphylococcus aureus isolate b5k3529 by agar dilution method; summary of the method: as §1
Staphylococcus aureus [19] = assay: Antimicrobial activity against vancomycin-susceptible Staphylococcus aureus assessed as growth inhibition at 16 times MIC; parameters: scale not given: the % may be the effect or the level left
Staphylococcus aureus [20] = assay: Antimicrobial activity against vancomycin-susceptible Staphylococcus aureus assessed as growth inhibition at 0.25 times MIC; parameters: scale not given: the % may be the effect or the level left
Staphylococcus aureus [21] = assay: Antimicrobial activity against SCCmec type III vancomycin-intermediate Staphylococcus aureus isolate b6k7974 by agar dilution method; summary of the method: as §1
Staphylococcus aureus [22] = assay: Antimicrobial activity against SCCmec type III vancomycin-intermediate Staphylococcus aureus isolate b3k5923 by agar dilution method; summary of the method: as §1
Staphylococcus aureus [23] = assay: Antimicrobial activity against SCCmec type III vancomycin-intermediate Staphylococcus aureus isolate 15b52 by agar dilution method; summary of the method: as §1
Staphylococcus aureus [24] = assay: Antimicrobial activity against SCCmec type III vancomycin-intermediate Staphylococcus aureus isolate b5k3578 by agar dilution method; summary of the method: as §1
Staphylococcus aureus [25] = assay: Antimicrobial activity against SCCmec type II vancomycin-intermediate Staphylococcus aureus isolate b2k4781 by agar dilution method; summary of the method: as §1
Staphylococcus aureus [26] = assay: Antimicrobial activity against vancomycin-susceptible Staphylococcus aureus assessed as growth inhibition at 2 times MIC; parameters: scale not given: the % may be the effect or the level left
Staphylococcus aureus [27] = assay: Antimicrobial activity against SCCmec type III vancomycin-intermediate Staphylococcus aureus isolate gs07022 by agar dilution method; summary of the method: as §1
Staphylococcus aureus [28] = assay: Antimicrobial activity against SCCmec type III vancomycin-intermediate Staphylococcus aureus isolate b3k2345 by agar dilution method; summary of the method: as §1
Staphylococcus aureus [29] = assay: Antimicrobial activity against SCCmec type III vancomycin-intermediate Staphylococcus aureus isolate b4k6307 by agar dilution method; summary of the method: as §1
Staphylococcus aureus [30] = assay: Antimicrobial activity against SCCmec type IV vancomycin-intermediate Staphylococcus aureus isolate 06b41 by agar dilution method; summary of the method: as §1
Staphylococcus aureus [31] = assay: Antimicrobial activity against heterogeneous vancomycin-intermediate Staphylococcus aureus assessed as susceptible isolates by agar dilution method; summary of the method: as §2
Staphylococcus aureus [32] = assay: Antimicrobial activity against SCCmec type II vancomycin-intermediate Staphylococcus aureus isolate 4sy39 by agar dilution method; summary of the method: as §1
Staphylococcus aureus [33] = assay: Antimicrobial activity against heterogeneous vancomycin-susceptible Staphylococcus aureus assessed as susceptible isolates by agar dilution method; summary of the method: as §2
Staphylococcus aureus [34] = assay: Antimicrobial activity against SCCmec type II vancomycin-intermediate Staphylococcus aureus isolate 6zjsau7 by agar dilution method; summary of the method: as §1
Staphylococcus aureus [35] = assay: Antimicrobial activity against SCCmec type III vancomycin-intermediate Staphylococcus aureus isolate b6k1642 by agar dilution method; summary of the method: as §1
Staphylococcus aureus [36] = assay: Antimicrobial activity against heterogeneous vancomycin-susceptible Staphylococcus aureus assessed as intermediate isolates by agar dilution method
Staphylococcus aureus [37] = assay: Antimicrobial activity against vancomycin-susceptible Staphylococcus aureus assessed as growth inhibition at 0.125 times MIC; parameters: scale not given: the % may be the effect or the level left
Staphylococcus aureus [38] = assay: Antimicrobial activity against heterogeneous vancomycin-intermediate Staphylococcus aureus assessed as growth inhibition at 4 times MIC; parameters: scale not given: the % may be the effect or the level left
Staphylococcus aureus [39] = assay: Antimicrobial activity against SCCmec type III vancomycin-intermediate Staphylococcus aureus isolate zj07028 by agar dilution method; summary of the method: as §1
Staphylococcus aureus [40] = assay: Antimicrobial activity against vancomycin-susceptible Staphylococcus aureus assessed as growth inhibition at MIC; parameters: scale not given: the % may be the effect or the level left
Staphylococcus aureus [41] = assay: Antimicrobial activity against heterogeneous vancomycin-intermediate Staphylococcus aureus by agar dilution method; summary of the method: as §1
Staphylococcus aureus [42] = assay: Antimicrobial activity against SCCmec type II vancomycin-intermediate Staphylococcus aureus isolate 07b63 by agar dilution method; summary of the method: as §1
Staphylococcus aureus [43] = assay: Antimicrobial activity against SCCmec type III vancomycin-intermediate Staphylococcus aureus isolate gz06040 by agar dilution method; summary of the method: as §1
Staphylococcus aureus [44] = assay: Antimicrobial activity against SCCmec type II vancomycin-intermediate Staphylococcus aureus isolate sh06024 by agar dilution method; summary of the method: as §1
Staphylococcus aureus [45] = assay: Antimicrobial activity against SCCmec type III vancomycin-intermediate Staphylococcus aureus isolate 13b16 by agar dilution method; summary of the method: as §1
Staphylococcus aureus [46] = assay: Antimicrobial activity against SCCmec type III vancomycin-intermediate Staphylococcus aureus isolate sh07043 by agar dilution method; summary of the method: as §1
Staphylococcus aureus [47] = assay: Antimicrobial activity against SCCmec type III vancomycin-intermediate Staphylococcus aureus isolate gz06051 by agar dilution method; summary of the method: as §1
Staphylococcus aureus [48] = assay: Antimicrobial activity against SCCmec type III vancomycin-intermediate Staphylococcus aureus isolate 11b091 by agar dilution method; summary of the method: as §1

CC(=O)NC[C@H]1CN(c2ccc(N3CCOCC3)c(F)c2)C(=O)O1 [LINEZOLID]
Activity (Staphylococcus aureus [1]): 100% | MIC (Staphylococcus aureus [2]): 0.5 µg/mL (≈ 1.48 µM) | MIC (Staphylococcus aureus [3]): 1 µg/mL (≈ 2.96 µM) | MIC (Staphylococcus aureus [4]): 1 µg/mL (≈ 2.96 µM) | MIC (Staphylococcus aureus [5]): 1 µg/mL (≈ 2.96 µM) | Activity (Staphylococcus aureus [6]): 33.3% | Activity (Staphylococcus aureus [7]): 0% | Activity (Staphylococcus aureus [8]): 0% | MIC50 (Staphylococcus aureus [9]): 1 µg/mL (≈ 2.96 µM) | MIC90 (Staphylococcus aureus [9]): 2 µg/mL (≈ 5.93 µM) | Activity (Staphylococcus aureus [10]): 0% | MIC (Staphylococcus aureus [11]): 1 µg/mL (≈ 2.96 µM) | MIC (Staphylococcus aureus [12]): 1 µg/mL (≈ 2.96 µM) | Activity (Staphylococcus aureus [13]): 85.2% | Activity (Staphylococcus aureus [14]): 100% | MIC (Staphylococcus aureus [15]): 1 µg/mL (≈ 2.96 µM) | Activity (Staphylococcus aureus [16]): 31.2% | Activity (Staphylococcus aureus [17]): 100% | MIC (Staphylococcus aureus [18]): 0.5 µg/mL (≈ 1.48 µM) | Activity (Staphylococcus aureus [19]): 100% | Activity (Staphylococcus aureus [20]): 1.16% | MIC (Staphylococcus aureus [21]): 1 µg/mL (≈ 2.96 µM) | MIC (Staphylococcus aureus [22]): 0.5 µg/mL (≈ 1.48 µM) | MIC (Staphylococcus aureus [23]): 0.5 µg/mL (≈ 1.48 µM) | MIC (Staphylococcus aureus [24]): 0.5 µg/mL (≈ 1.48 µM) | MIC (Staphylococcus aureus [25]): 0.5 µg/mL (≈ 1.48 µM) | Activity (Staphylococcus aureus [26]): 100% | MIC (Staphylococcus aureus [27]): 1 µg/mL (≈ 2.96 µM) | MIC (Staphylococcus aureus [28]): 0.5 µg/mL (≈ 1.48 µM) | MIC (Staphylococcus aureus [29]): 0.5 µg/mL (≈ 1.48 µM) | MIC (Staphylococcus aureus [30]): 1 µg/mL (≈ 2.96 µM) | Activity (Staphylococcus aureus [31]): 100% | MIC (Staphylococcus aureus [32]): 1 µg/mL (≈ 2.96 µM) | Activity (Staphylococcus aureus [33]): 100% | MIC (Staphylococcus aureus [34]): 1 µg/mL (≈ 2.96 µM) | MIC (Staphylococcus aureus [35]): 1 µg/mL (≈ 2.96 µM) | Activity (Staphylococcus aureus [36]): 0% | Activity (Staphylococcus aureus [37]): 0.58% | Activity (Staphylococcus aureus [38]): 100% | MIC (Staphylococcus aureus [39]): 1 µg/mL (≈ 2.96 µM) | Activity (Staphylococcus aureus [40]): 82.7% | MIC50 (Staphylococcus aureus [41]): 1 µg/mL (≈ 2.96 µM) | MIC90 (Staphylococcus aureus [41]): 2 µg/mL (≈ 5.93 µM) | MIC (Staphylococcus aureus [42]): 1 µg/mL (≈ 2.96 µM) | MIC (Staphylococcus aureus [43]): 1 µg/mL (≈ 2.96 µM) | MIC (Staphylococcus aureus [44]): 0.5 µg/mL (≈ 1.48 µM)

Cc1onc(-c2ccccc2)c1C(=O)N[C@@H]1C(=O)N2[C@@H]1SC(C)(C)[C@@H]2C(=O)O [OXACILLIN]
MIC (Staphylococcus aureus [2]): > 64 µg/mL | MIC (Staphylococcus aureus [3]): > 64 µg/mL | MIC (Staphylococcus aureus [4]): > 64 µg/mL | MIC (Staphylococcus aureus [45]): > 64 µg/mL | MIC (Staphylococcus aureus [11]): > 64 µg/mL | MIC (Staphylococcus aureus [12]): 256 µg/mL (≈ 638 µM) | MIC (Staphylococcus aureus [46]): > 64 µg/mL | MIC (Staphylococcus aureus [15]): > 64 µg/mL | MIC (Staphylococcus aureus [47]): > 64 µg/mL | MIC (Staphylococcus aureus [18]): > 64 µg/mL | MIC (Staphylococcus aureus [21]): > 64 µg/mL | MIC (Staphylococcus aureus [22]): > 64 µg/mL | MIC (Staphylococcus aureus [23]): > 64 µg/mL | MIC (Staphylococcus aureus [24]): > 64 µg/mL | MIC (Staphylococcus aureus [25]): > 64 µg/mL | MIC (Staphylococcus aureus [27]): 8 µg/mL (≈ 19.9 µM) | MIC (Staphylococcus aureus [28]): > 64 µg/mL | MIC (Staphylococcus aureus [29]): > 64 µg/mL | MIC (Staphylococcus aureus [30]): 8 µg/mL (≈ 19.9 µM) | MIC (Staphylococcus aureus [32]): 256 µg/mL (≈ 638 µM) | MIC (Staphylococcus aureus [34]): > 64 µg/mL | MIC (Staphylococcus aureus [35]): > 64 µg/mL | MIC (Staphylococcus aureus [48]): > 64 µg/mL | MIC (Staphylococcus aureus [39]): > 64 µg/mL | MIC (Staphylococcus aureus [42]): > 64 µg/mL | MIC (Staphylococcus aureus [43]): 32 µg/mL (≈ 79.7 µM) | MIC (Staphylococcus aureus [44]): > 64 µg/mL
